Most compounds without a hit are left out; they make up all but 2.3% or so of the library.
FID counter: counter-screen for HCV NS3 helicase inhibitors: DNA intercalator displacement; DNA fluorescent intercalator displacement, fluorescence; 290,000 tested, 0.17% active; inhibition, % at 7.9 µM; AID 1845; in the data active means inhibition above about 37%;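 further: 0% = vehicle and 100% = reference compound; higher means more ethidium bromide displaced from hairpin DNA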
TRPC4 act: opens the mouse TRPC4 cation channel; 310,000 tested, 0.49% active; HEK293 TRPC4beta/mu-opioid, Fluo4 calcium fluorescence; stronger effect = higher value; B-score at 10 µM;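 active means B-score above 5 SD of library B-scores, and initial fluorescence ratio not above library mean plus 5 SD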;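 further: positive B-score marks a calcium rise read as TRPC4 activation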
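System – HEK293 cells stably co-expressing mouse TRPC4beta and mu-opioid receptor · Signal – Fluo4 calcium-sensitive dye fluorescence, kinetic, 1 Hz baseline · Benchmarks – buffer (low) and maximal DAMGO (high) · Read-out – B score of integrated fluorescence ratio per well · Incubation – dye loading 45 min room temperature, 110 s kinetic read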
TRPC6 inhibitor: blocks the mouse TRPC6 cation channel; Q61143; HEK293-TRPC6, membrane potential dye, ACh-evoked depolarization; stronger effect = lower value; B-score at 10 µM; AID 2553; 310,000 tested, 1.1% active;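 active means B-score under library mean minus 3 SD, initial fluorescence not abnormally high, positive integrated signal ratio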;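 further: B-score derived from integrated fluorescence ratio over the kinetic read; more negative B-score means stronger inhibition of depolarization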
Target sequence (Q61143 whole entry, looked up): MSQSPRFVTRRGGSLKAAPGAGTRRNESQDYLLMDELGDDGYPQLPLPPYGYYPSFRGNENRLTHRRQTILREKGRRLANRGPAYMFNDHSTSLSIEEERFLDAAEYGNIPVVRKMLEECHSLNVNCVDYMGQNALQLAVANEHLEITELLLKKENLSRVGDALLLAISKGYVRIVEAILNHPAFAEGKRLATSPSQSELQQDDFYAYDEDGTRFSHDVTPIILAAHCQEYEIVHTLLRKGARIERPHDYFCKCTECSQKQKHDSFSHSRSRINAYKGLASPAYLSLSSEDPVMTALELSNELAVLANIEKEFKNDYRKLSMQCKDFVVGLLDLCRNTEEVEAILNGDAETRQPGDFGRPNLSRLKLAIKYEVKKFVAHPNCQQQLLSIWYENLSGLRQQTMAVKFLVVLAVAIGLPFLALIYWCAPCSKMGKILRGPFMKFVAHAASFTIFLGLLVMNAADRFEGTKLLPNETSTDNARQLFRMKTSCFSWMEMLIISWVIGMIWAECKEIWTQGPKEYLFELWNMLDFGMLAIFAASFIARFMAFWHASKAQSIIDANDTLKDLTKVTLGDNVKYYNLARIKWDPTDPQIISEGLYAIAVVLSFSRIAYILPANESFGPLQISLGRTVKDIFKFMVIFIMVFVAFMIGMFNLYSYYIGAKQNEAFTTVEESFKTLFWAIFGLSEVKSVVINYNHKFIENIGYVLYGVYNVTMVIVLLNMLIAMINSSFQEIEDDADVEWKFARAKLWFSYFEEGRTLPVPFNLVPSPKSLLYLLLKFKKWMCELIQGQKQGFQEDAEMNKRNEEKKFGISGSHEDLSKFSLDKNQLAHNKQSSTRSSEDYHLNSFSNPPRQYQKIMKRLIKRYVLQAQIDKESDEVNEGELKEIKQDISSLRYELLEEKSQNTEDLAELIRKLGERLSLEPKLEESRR
TRPC4 PAM: allosterically enhances the mouse TRPC4 cation channel; Q9QUQ5; HEK293 TRPC4beta/mu-opioid, DAMGO EC20, Fluo-4 Ca2+ flux; stronger effect = higher value; B-score at 10 µM; 310,000 tested, 0.42% active;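 active means B-score of calcium response area above 5 SD of library B-scores, with initial fluorescence ratio within 5 SD of library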;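 further: B-score of integrated fluorescence ratio over time as area under calcium response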
TRPC6 act: mouse TRPC6 channel activation; HEK293-TRPC6 membrane potential dye fluorescence; stronger effect = higher value; 310,000 tested, 0.13% active; B-score at 10 µM; Q61143;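 active means B-score of the integrated fluorescence ratio above library mean plus 3 SD, and starting fluorescence ratio within library mean plus 5 SD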;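 further: higher score means more depolarization so channel activation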
TRPC4 inh: blocks the mouse TRPC4 cation channel; 300,000 tested, 0.39% active; Q9QUQ5; HEK293 TRPC4beta/mu-opioid, DAMGO-evoked Fluo4 calcium flux; stronger effect = lower value; B-score at 10 µM; AID 2247;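 active means B-score over 3 SD under the library average, no early fluorescence shift, positive overall ratio signal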
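Assay system: HEK293 cells with stable TRPC4beta plus mu-opioid receptor expression. Dosing: single dose. Measured by: Fluo4 Ca2+ flux fluorescence. Also added: DAMGO in two steps, submaximal then maximal. Read-out: B score from integrated Fluo4 fluorescence ratio.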
TRPC4 spec 2: second check of whether TRPC6 inhibitors also affect mouse TRPC4; shares compounds with TRPC6 inhibitor; HEK293 TRPC4/MOR, membrane potential dye fluorescence; channel activated by saturating DAMGO dose; inhibition, % at 10 µM; 920 tested, 42% active; AID 2776;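 active means compounds whose fluorescence signal differed from control wells by over 3 SD, either direction, in both duplicate plates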
TRPC4 spec: mouse TRPC4 off-target activity of TRPC6 inhibitors. 920 tested, 61% active. activity change, negative = inhibition, % at 10 µM. AID 2777. shares compounds with TRPC6 inhibitor. HEK293 TRPC4/mu-opioid, membrane potential fluorescence;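 active means rise or fall in signal beyond 3 SD of buffer-only wells in both replicate plates, either sign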;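 further: integrated kinetic ratio of fluorescence range over baseline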
HEK293 MPD ctr 2-1: second counter-screen for TRPC6 inhibitors: parental HEK293 cells | shares compounds with TRPC6 inhibitor | parental HEK293 membrane potential dye fluorescence; maximal acetylcholine challenge after compound addition | signal change vs control, % at 10 µM | 920 tested, 31% active | AID 2779;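 active means membrane potential signal moving either way by over 3 SD of the maximum-effect control, in both duplicate plates, meaning non-specific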
HEK293 MPD ctr-1: counter-screen for TRPC6 inhibitors: effect in parental HEK293 cells; shares compounds with TRPC6 inhibitor; parental HEK293 membrane potential dye fluorescence; membrane potential signal change, % at 10 µM; 920 tested, 60% active; AID 2780;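 active means membrane potential signal shifting up or down by more than 3 SD of buffer-only wells, on both duplicate plates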
HEK293 MPD ctr-2: checks TRPC6 modulator effects in parental HEK293 cells. 2,400 tested, 51% active. shares compounds with TRPC6 inhibitor. membrane potential signal change, % at 10 µM. membrane potential dye fluorescence. AID 488924;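 active means membrane potential signal moves up or down beyond 5 SD from buffer-only wells, on both duplicate plates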
HEK293 MPD ctr 2-2: parental HEK293 nonspecific activity of TRPC6 modulators, second screen | shares compounds with TRPC6 inhibitor | membrane potential dye fluorescence; after compound, maximal acetylcholine stimulation | inhibition, % at 10 µM | AID 488926 | 2,400 tested, 14% active;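 active means membrane potential signal drops by more than 5 SD from the mean control signal, in both duplicate plates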;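 further: plate controls were acetylcholine ECmax control wells for no effect and buffer only wells for full effect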
TRPC4/MOR mod: tests whether TRPC6 modulators also affect mouse TRPC4 | shares compounds with TRPC6 inhibitor | percent change from control (negative = decrease, positive = increase), % at 10 µM | AID 488927 | 2,400 tested, 69% active | HEK293 TRPC4/mu-opioid, membrane potential fluorescence;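 active means membrane potential signal moved up or down beyond 5 SD of buffer control wells, in both duplicate plates, actives on both sides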;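 further: plate controls were assay buffer wells for no effect and DAMGO maximal-effect wells for full effect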
TRPC4/MOR inh 2: mouse TRPC4 off-target activity of TRPC6 modulators, second screen; shares compounds with TRPC6 inhibitor; HEK293 TRPC4/mu-opioid, membrane potential dye fluorescence; stimulated with maximal-effect DAMGO; inhibition, % at 10 µM; 2,400 tested, 55% active; AID 488928;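 active means drop in membrane potential signal beyond 5 SD of the control wells in both duplicate plates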;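 further: TRPC4 counter screen for TRPC6 hits run under conditions tuned for TRPC6 not TRPC4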
TRPC6 inh conf: confirmation of mouse TRPC6 inhibitors; shares compounds with TRPC6 inhibitor; HEK293-TRPC6, membrane potential dye, ACh-evoked depolarization; inhibition, % at 10 µM; 3,300 tested, 43% active; AID 488960;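 active means fluorescence ratio falls more than 5 SD below the full-stimulation control mean, in both duplicate runs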;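 further: integrated fluorescence ratio of peak minus minimum over baseline after agonist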
TRPC6 act confirm: confirmation of mouse TRPC6 activators | activation, % at 10 µM | 2,800 tested, 11% active | shares compounds with TRPC6 inhibitor | HEK293-TRPC6 membrane potential dye fluorescence, FDSS;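 active means ratio signal rise beyond 5 SD above unstimulated control wells' mean, seen in both duplicate runs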;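 further: plate controls were buffer EC0 wells for no effect and acetylcholine ECmax response for full effect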
Active calls of the source: *.

`COC(=O)c1ccc(NC(=O)N2CCCC(C(=O)c3ccccc3OC)C2)cc1` (configuration not stated) gave FID counter -23, TRPC4 act inactive, TRPC6 inhibitor -9.2*, TRPC4 PAM inactive, TRPC6 act inactive, TRPC4 inh inactive, TRPC4 spec 2 inactive, TRPC4 spec inactive, HEK293 MPD ctr 2-1 226%*, HEK293 MPD ctr-1 inactive and TRPC6 inh conf inactive.
`COCCCNC(=O)C1CCC(CNS(=O)(=O)c2ccc(C)cc2)CC1` (configuration not stated) gave FID counter -23, TRPC4 act inactive, TRPC6 inhibitor -6.3*, TRPC4 PAM inactive, TRPC6 act inactive, TRPC4 inh inactive, HEK293 MPD ctr-2 99%*, HEK293 MPD ctr 2-2 inactive, TRPC4/MOR mod 22%*, TRPC4/MOR inh 2 inactive, TRPC6 inh conf inactive and TRPC6 act confirm inactive.
`COc1ccccc1Nc1nc(NCCCN(C)C)nc(N)c1[N+](=O)[O-]` gave FID counter 29, TRPC4 act inactive, TRPC6 inhibitor -6.4*, TRPC4 PAM inactive, TRPC6 act inactive, TRPC4 inh inactive, HEK293 MPD ctr-2 inactive, HEK293 MPD ctr 2-2 inactive, TRPC4/MOR mod inactive, TRPC4/MOR inh 2 49%*, TRPC6 inh conf 42%* and TRPC6 act confirm inactive.
Screening COc1ccc(-c2csc(NC(CO)c3nc4ccccc4n3CCCO)n2)cc1 (configuration not stated) returned TRPC4 act inactive, TRPC6 inhibitor inactive, TRPC4 PAM inactive, TRPC6 act inactive and TRPC4 inh inactive.
CC(CCc1ccccc1)NC(=O)c1ccc(F)cc1 (configuration not stated) was read as FID counter -8, TRPC4 act inactive, TRPC6 inhibitor inactive, TRPC4 PAM inactive, TRPC6 act inactive and TRPC4 inh inactive.
Screening Cc1oc(-c2ccc(Cl)cc2)nc1CN1CCCC(C(=O)NCc2ccccn2)C1 (configuration not stated) returned FID counter 2, TRPC4 act inactive, TRPC6 inhibitor -5.8*, TRPC4 PAM inactive, TRPC6 act 16*, TRPC4 inh inactive, HEK293 MPD ctr-2 160%*, HEK293 MPD ctr 2-2 inactive, TRPC4/MOR mod 18%*, TRPC4/MOR inh 2 72%*, TRPC6 inh conf 64%* and TRPC6 act confirm 144%*.
COc1cccc(OC)c1OC(=O)/C=C/c1ccc(C)o1 was read as FID counter -29, TRPC4 act inactive, TRPC6 inhibitor inactive, TRPC4 PAM inactive, TRPC6 act inactive and TRPC4 inh inactive.
COc1cc(OC)c(OC)cc1CNC1CCCCCC1 was read as FID counter 9, TRPC4 act inactive, TRPC6 inhibitor inactive, TRPC4 PAM inactive, TRPC6 act inactive and TRPC4 inh inactive.
Screening COC(=O)c1[nH]c2ccccc2c1NC(=O)CN1CCN(Cc2ccc3c(c2)OCO3)CC1 returned FID counter -3, TRPC4 act inactive, TRPC6 inhibitor -5.6*, TRPC4 PAM inactive, TRPC6 act inactive, TRPC4 inh inactive, HEK293 MPD ctr-2 inactive, HEK293 MPD ctr 2-2 inactive, TRPC4/MOR mod inactive, TRPC4/MOR inh 2 66%*, TRPC6 inh conf 57%* and TRPC6 act confirm inactive.
Screening CCCCN(C)C(=O)c1cn(CC)c2ccc(S(=O)(=O)N(C)C)cc2c1=O returned FID counter -10, TRPC4 act inactive, TRPC6 inhibitor inactive, TRPC4 PAM inactive, TRPC6 act inactive and TRPC4 inh inactive.
CCc1nc2ccc(C(=O)NCCc3ccc(OC)cc3)cc2nc1CC was read as FID counter -40, TRPC4 act inactive, TRPC6 inhibitor inactive, TRPC4 PAM inactive, TRPC6 act inactive and TRPC4 inh inactive.
Screening N#Cc1ccc(-c2nc3cc(Cl)ccc3c(=O)n2O)cc1 returned FID counter -9, TRPC4 act inactive, TRPC6 inhibitor inactive, TRPC4 PAM inactive, TRPC6 act inactive and TRPC4 inh inactive.
Screening COCCCn1c(=N)c(C(=O)NC2CCCCC2)cc2c(=O)n3ccccc3nc21 returned FID counter 13, TRPC4 act inactive, TRPC6 inhibitor -6.1*, TRPC4 PAM inactive, TRPC6 act inactive, TRPC4 inh inactive, HEK293 MPD ctr-2 inactive, HEK293 MPD ctr 2-2 inactive, TRPC4/MOR mod inactive, TRPC4/MOR inh 2 49%*, TRPC6 inh conf 64%* and TRPC6 act confirm inactive.
`O=C1CC(N2CCN(Cc3ccccc3)CC2)C(=O)N1` (configuration not stated) gave FID counter -3, TRPC4 act inactive, TRPC6 inhibitor inactive, TRPC4 PAM inactive, TRPC6 act inactive and TRPC4 inh inactive.
